Assay results collected from several papers.
Protocols differ between the studies behind these lines.
Target: Fibroblast growth factor receptor 2 (FGFR2, Homo sapiens, UniProt P21802)

CN(c1nccc(-c2cnn3ncccc23)n1)C1CC1  remaining binding (binding; 1 µM): 100%
Cc1c(C(=O)O)cc(-c2ccc(C3CCNCC3)cc2)c2ccc(-c3ccc(C(F)(F)F)cc3)cc12  remaining binding (cell-free assay, competition with immobilised ligand; 1 µM): 100%
COc1ccnn2ncc(-c3ccnc(N(C)C)n3)c12  remaining binding (binding; 1 µM): 100%
Cn1nc(C(=O)NCc2ccc(C(=O)O)cc2)cc1-c1ccc2[nH]ccc2c1  remaining binding (cell-free assay, competition with immobilised ligand; 0.1 µM): 87%
CC(C)(C)c1ccc(-c2nc(CBr)nn2-c2cccc(O)c2)cc1  remaining binding (cell-free assay, competition with immobilised ligand; 10 µM): 95%
C[C@H](c1ccc(F)cc1)N(Cc1cccc(C(=O)O)c1)C(=O)c1cnc2ccccc2c1  remaining binding (cell-free assay, competition with immobilised ligand; 1 µM): 74%
C[C@@H]1CN(c2ccc3ncc(-c4ccc5[nH]nc(C6CC6)c5c4)n3n2)C[C@H](C)O1  remaining binding (binding, competition with immobilised ligand; 0.5 µM): 100%
O=C(NCCCN1CCOCC1)c1ccc(Nc2nccc(-c3cc4ccccc4s3)n2)cc1  remaining binding (binding, competition with immobilised ligand; 1 µM): 84%
CCC(=O)N[C@@H]1CC[C@H](C(=O)N(C)c2ccc(-c3nc4ccccc4o3)cc2)C1  remaining binding (cell-free assay, competition with immobilised ligand; 1 µM): 86%
C[C@@H]1CCN(c2nccc(-c3cnn4ncccc34)n2)C1  remaining binding (binding; 1 µM): 92%
Cc1cc(C)c(-n2ccn3nc(-c4cccnc4)cc23)cc1NC(=O)c1cc(C#N)cc(S(F)(F)(F)(F)F)c1  remaining binding (cell-free assay, competition with immobilised ligand; 0.1 µM): 84.3%
CN(C)c1nccc(-c2cnc3ncccn23)n1  remaining binding (binding; 1 µM): 100%
CCOCCn1cc(C(=O)Nc2ccc(-n3nc(-c4cccnc4)cc3C(F)(F)F)cn2)ccc1=O  remaining binding (cell-free assay, competition with immobilised ligand; 1 µM): 49%
O=C(Nc1c[nH]nc1C(=O)NC1CCNCC1)c1cc(F)cc(F)c1  remaining binding (binding, competition with immobilised ligand; 1 µM): 100%
N[C@@H]1CCN(c2nccc(-c3cnn4ncccc34)n2)C1  remaining binding (binding; 1 µM): 99%
O=C(c1ccc(Nc2ncc(Cl)c(-c3cc4ccccc4s3)n2)cc1)N1CCC(N2CCCC2)CC1  remaining binding (binding, competition with immobilised ligand; 1 µM): 33%
c1cncc(-c2cccc(Nc3nccc(NC4CCCCC4)n3)c2)c1  remaining binding (binding, competition with immobilised ligand; 10 µM): 22%
CC(=O)c1c(NS(C)(=O)=O)c2cc(-c3ccc(Cl)cc3)c(-c3ccc(Cl)cc3Cl)nc2n(C)c1=O  remaining binding (cell-free assay, competition with immobilised ligand; 1 µM): 92%
C=CC(=O)N1CCC(C(=O)NCC(=O)N2CCN(c3nc(-c4cnc(N)nc4C(F)F)nc(N4CCOCC4)n3)CC2)CC1  remaining binding (binding, competition with immobilised ligand; 1 µM): 89%
Cc1cnc(Nc2ccc(C(=O)N3CCC(N4CCCC4)CC3)cc2)nc1-c1cc2ccccc2s1  remaining binding (binding, competition with immobilised ligand; 1 µM): 14%
CNC(=O)[C@@H]1CC[C@@H](n2c(-c3ccc4cnccc4c3)nc3ccc(C(=O)NCc4cccc(C(N)=O)c4)cc32)C1  remaining binding (binding, competition with immobilised ligand; 1 µM): 96%
CN(C)c1ncc(F)c(-c2cnn3ncccc23)n1  remaining binding (binding; 1 µM): 100%
O=C(O)[C@H]1[C@H](Cn2nnc3ccccc3c2=O)CC[C@@H]1C(=O)c1ccc(OCCC2CCOCC2)cc1  remaining binding (cell-free assay, competition with immobilised ligand; 1 µM): 100%
CC1CCCN1c1nccc(-c2cnn3ncccc23)n1 (stereo not shown)  remaining binding (binding; 1 µM): 100%
C[C@@H](c1ccc(-n2cnc3c(N)ncnc32)cc1)N1CCc2nn(C)c(Cc3ccccc3)c2C1=O  remaining binding (binding, competition with immobilised ligand; 0.1 µM): 72%
